# Source: ChEMBL document CHEMBL5724801, “EUbOPEN Chemogenomics Library - Multiplex” (2024)
# Where “and” joins values, the source holds several entries; their conditions need not be identical. Equal values may be shown once.
# System: Fibroblast
# Test: Multiplex assay against human fibroblast
# Type: toxicity, cell-based
# How it was run: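 Hoechst33342, BioTracker Green Microtubule Cytoskeleton Dye, MitoTracker Red and Annexin V Alexa Fluor 680 were added to live cells at seeding, and imaging on a CQ1 microscope at 37°C and 5% CO2 followed compound addition. Gating by CellPathfinder machine learning separated cells into Hoechst high-intensity objects or normal cells, then normal cells into healthy, pyknosed or fragmented nuclei, then pyknosed cells into mitotic or apoptotic. Per cents of healthy-nucleus cells are reported for the tubulin, mitochondrial-mass and membrane-permeability phenotypes.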
# [1] = 12 h, 1 µM, compound concentration 1 uM
# [2] = 12 h, 10 µM, compound concentration 10 uM
# [3] = 24 h, 1 µM, compound concentration 1 uM
# [4] = 24 h, 10 µM, compound concentration 10 uM
# [5] = 48 h, 1 µM, compound concentration 1 uM
# [6] = 48 h, 10 µM, compound concentration 10 uM
smiles,measurement,setting,value
O=C1CSC(=O)N1C(CCc1ccncc1)COc1ccc(-c2cccc([N+](=O)[O-])c2)cc1 (centres undefined),Population Apoptotic (%),[1],15.94% and 18.18%
same,Population Fragmented Nuclei (%),[1],10.47% and 7.01%
same,Population Healthy Nuclei (%),[1],49.42% and 67.29%
same,Population Hoechst High Intensity Objects (%),[1],0%
same,Population Membrane Permeable-Phenotype (%),[1],7.06% and 9.03%
same,Population Mitochondria Different-Phenotype (%),[1],17.65% and 14.58%
same,Population Mitotic Cells (%),[1],84.06% and 81.82%
same,Population Normal (%),[1],100%
same,Population Pyknosed Nuclei (%),[1],40.12% and 25.7%
same,Population Tubulin-Different-Phenotype (%),[1],45.88% and 47.22%
same,Total Cell Count,[1],172 and 214
same,Population Apoptotic (%),[2],20.34% and 45%
same,Population Fragmented Nuclei (%),[2],16.2% and 9.55%
same,Population Healthy Nuclei (%),[2],42.25% and 60.3%
same,Population Hoechst High Intensity Objects (%),[2],0%
same,Population Membrane Permeable-Phenotype (%),[2],16.67% and 33.33%
same,Population Mitochondria Different-Phenotype (%),[2],43.33% and 52.5%
same,Population Mitotic Cells (%),[2],79.66% and 55%
same,Population Normal (%),[2],100%
same,Population Pyknosed Nuclei (%),[2],41.55% and 30.15%
same,Population Tubulin-Different-Phenotype (%),[2],71.67% and 99.17%
same,Total Cell Count,[2],142 and 199
same,Population Apoptotic (%),[3],12.82% and 22.22%
same,Population Fragmented Nuclei (%),[3],15.38% and 8.89%
same,Population Healthy Nuclei (%),[3],63.19% and 75.11%
same,Population Hoechst High Intensity Objects (%),[3],0%
same,Population Membrane Permeable-Phenotype (%),[3],5.22% and 7.69%
same,Population Mitochondria Different-Phenotype (%),[3],13.04% and 14.79%
same,Population Mitotic Cells (%),[3],87.18% and 77.78%
same,Population Normal (%),[3],100%
same,Population Pyknosed Nuclei (%),[3],21.43% and 16%
same,Population Tubulin-Different-Phenotype (%),[3],32.17% and 39.05%
same,Total Cell Count,[3],182 and 225
same,Population Apoptotic (%),[4],30.56% and 30.23%
same,Population Fragmented Nuclei (%),[4],18.75% and 10.08%
same,Population Healthy Nuclei (%),[4],56.25% and 71.85%
same,Population Hoechst High Intensity Objects (%),[4],0%
same,Population Membrane Permeable-Phenotype (%),[4],9.88% and 12.87%
same,Population Mitochondria Different-Phenotype (%),[4],43.21% and 52.05%
same,Population Mitotic Cells (%),[4],69.44% and 69.77%
same,Population Normal (%),[4],100%
same,Population Pyknosed Nuclei (%),[4],25% and 18.07%
same,Population Tubulin-Different-Phenotype (%),[4],86.42% and 97.08%
same,Total Cell Count,[4],144 and 238
same,Population Apoptotic (%),[5],21.43% and 21.21%
same,Population Fragmented Nuclei (%),[5],11.27% and 8.23%
same,Population Healthy Nuclei (%),[5],81.86% and 77.49%
same,Population Hoechst High Intensity Objects (%),[5],0%
same,Population Membrane Permeable-Phenotype (%),[5],1.2% and 3.91%
same,Population Mitochondria Different-Phenotype (%),[5],16.17% and 5.59%
same,Population Mitotic Cells (%),[5],78.57% and 78.79%
same,Population Normal (%),[5],100%
same,Population Pyknosed Nuclei (%),[5],6.86% and 14.29%
same,Population Tubulin-Different-Phenotype (%),[5],25.75% and 37.99%
same,Total Cell Count,[5],204 and 231
same,Population Fragmented Nuclei (%),[6],15.87% and 12.5%
same,Population Healthy Nuclei (%),[6],73.02% and 80.83%
same,Population Hoechst High Intensity Objects (%),[6],0%
same,Population Membrane Permeable-Phenotype (%),[6],13.04% and 19.07%
same,Population Mitochondria Different-Phenotype (%),[6],35.51% and 19.59%
same,Population Mitotic Cells (%),[6],61.9% and 87.5%
same,Population Normal (%),[6],100%
same,Population Pyknosed Nuclei (%),[6],11.11% and 6.67%
same,Population Tubulin-Different-Phenotype (%),[6],84.06% and 98.45%
same,Total Cell Count,[6],189 and 240
CCCCCC(O)/C=C/[C@H]1C(=O)CC(O)C1C/C=C\CCCC(=O)O (some centres undefined),Population Apoptotic (%),[1],52% and 50%
same,Population Fragmented Nuclei (%),[1],24% and 40%
same,Population Healthy Nuclei (%),[1],65% and 41%
same,Population Hoechst High Intensity Objects (%),[1],1% and 2%
same,Population Membrane Permeable-Phenotype (%),[1],0% and 7%
same,Population Mitotic Cells (%),[1],47% and 50%
same,Population Normal (%),[1],98% and 97%
same,Population Pyknosed Nuclei (%),[1],10% and 18%
same,Population Tubulin-Different-Phenotype (%),[1],19% and 52%
same,Total Cell Count,[1],172 and 169
same,Population Apoptotic (%),[2],42% and 34%
same,Population Fragmented Nuclei (%),[2],16% and 20%
same,Population Healthy Nuclei (%),[2],69% and 56%
same,Population Hoechst High Intensity Objects (%),[2],0% and 2%
same,Population Membrane Permeable-Phenotype (%),[2],0% and 3%
same,Population Mitochondria Different-Phenotype (%),[2],1% and 7%
same,Population Mitotic Cells (%),[2],57% and 65%
same,Population Normal (%),[2],99% and 97%
same,Population Pyknosed Nuclei (%),[2],13% and 23%
same,Population Tubulin-Different-Phenotype (%),[2],16% and 41%
same,Total Cell Count,[2],139 and 101
same,Population Apoptotic (%),[3],35% and 50%
same,Population Fragmented Nuclei (%),[3],20% and 41%
same,Population Healthy Nuclei (%),[3],70% and 50%
same,Population Hoechst High Intensity Objects (%),[3],0% and 1%
same,Population Membrane Permeable-Phenotype (%),[3],0% and 4%
same,Population Mitochondria Different-Phenotype (%),[3],2% and 10%
same,Population Mitotic Cells (%),[3],64% and 50%
same,Population Normal (%),[3],99% and 98%
same,Population Pyknosed Nuclei (%),[3],8%
same,Population Tubulin-Different-Phenotype (%),[3],21% and 47%
same,Total Cell Count,[3],169 and 184
same,Population Apoptotic (%),[4],61% and 33%
same,Population Fragmented Nuclei (%),[4],17% and 18%
same,Population Healthy Nuclei (%),[4],72% and 59%
same,Population Hoechst High Intensity Objects (%),[4],2% and 4%
same,Population Membrane Permeable-Phenotype (%),[4],1% and 3%
same,Population Mitochondria Different-Phenotype (%),[4],3% and 1%
same,Population Mitotic Cells (%),[4],38% and 66%
same,Population Normal (%),[4],97% and 95%
same,Population Pyknosed Nuclei (%),[4],9% and 21%
same,Population Tubulin-Different-Phenotype (%),[4],21% and 29%
same,Total Cell Count,[4],138 and 101
same,Population Apoptotic (%),[5],50% and 30%
same,Population Fragmented Nuclei (%),[5],27% and 47%
same,Population Healthy Nuclei (%),[5],66% and 46%
same,Population Hoechst High Intensity Objects (%),[5],3% and 2%
same,Population Membrane Permeable-Phenotype (%),[5],0% and 3%
same,Population Mitochondria Different-Phenotype (%),[5],2% and 7%
same,Population Mitotic Cells (%),[5],50% and 70%
same,Population Normal (%),[5],96% and 97%
same,Population Pyknosed Nuclei (%),[5],5%
same,Population Tubulin-Different-Phenotype (%),[5],19% and 42%
same,Total Cell Count,[5],175 and 186
same,Population Apoptotic (%),[6],63% and 33%
same,Population Fragmented Nuclei (%),[6],17% and 30%
same,Population Healthy Nuclei (%),[6],74% and 61%
same,Population Hoechst High Intensity Objects (%),[6],4% and 0%
same,Population Membrane Permeable-Phenotype (%),[6],0% and 6%
same,Population Mitochondria Different-Phenotype (%),[6],0% and 3%
same,Population Mitotic Cells (%),[6],36% and 66%
same,Population Normal (%),[6],95% and 99%
same,Population Pyknosed Nuclei (%),[6],8%
same,Total Cell Count,[6],141 and 104
OCCCNc1cc(-c2ccnc(Nc3cccc(Cl)c3)n2)ccn1,Population Apoptotic (%),[1],58% and 50%
same,Population Fragmented Nuclei (%),[1],15% and 21%
same,Population Healthy Nuclei (%),[1],66% and 53%
same,Population Hoechst High Intensity Objects (%),[1],4% and 6%
same,Population Membrane Permeable-Phenotype (%),[1],0% and 5%
same,Population Mitochondria Different-Phenotype (%),[1],9% and 13%
same,Population Mitotic Cells (%),[1],41% and 50%
same,Population Normal (%),[1],95% and 93%
same,Population Pyknosed Nuclei (%),[1],18% and 24%
same,Population Tubulin-Different-Phenotype (%),[1],52% and 47%
same,Total Cell Count,[1],139 and 138
same,Population Apoptotic (%),[2],61% and 52%
same,Population Fragmented Nuclei (%),[2],38% and 65%
same,Population Healthy Nuclei (%),[2],44% and 24%
same,Population Hoechst High Intensity Objects (%),[2],10% and 6%
same,Population Membrane Permeable-Phenotype (%),[2],9% and 20%
same,Population Mitochondria Different-Phenotype (%),[2],25% and 11%
same,Population Mitotic Cells (%),[2],38% and 47%
same,Population Normal (%),[2],89% and 93%
same,Population Pyknosed Nuclei (%),[2],17% and 9%
same,Population Tubulin-Different-Phenotype (%),[2],88% and 84%
same,Total Cell Count,[2],136 and 227
same,Population Apoptotic (%),[3],56% and 46%
same,Population Fragmented Nuclei (%),[3],16% and 29%
same,Population Healthy Nuclei (%),[3],65% and 48%
same,Population Hoechst High Intensity Objects (%),[3],2% and 3%
same,Population Membrane Permeable-Phenotype (%),[3],1% and 6%
same,Population Mitochondria Different-Phenotype (%),[3],20% and 10%
same,Population Mitotic Cells (%),[3],43% and 53%
same,Population Normal (%),[3],97% and 96%
same,Population Pyknosed Nuclei (%),[3],17% and 22%
same,Population Tubulin-Different-Phenotype (%),[3],60% and 55%
same,Total Cell Count,[3],136 and 139
same,Population Apoptotic (%),[4],80%
same,Population Fragmented Nuclei (%),[4],36% and 63%
same,Population Healthy Nuclei (%),[4],42% and 27%
same,Population Hoechst High Intensity Objects (%),[4],11% and 6%
same,Population Membrane Permeable-Phenotype (%),[4],7% and 12%
same,Population Mitotic Cells (%),[4],20%
same,Population Normal (%),[4],88% and 93%
same,Population Pyknosed Nuclei (%),[4],20% and 9%
same,Population Tubulin-Different-Phenotype (%),[4],86% and 80%
same,Total Cell Count,[4],138 and 218
same,Population Apoptotic (%),[5],46% and 37%
same,Population Fragmented Nuclei (%),[5],27% and 36%
same,Population Healthy Nuclei (%),[5],47% and 30%
same,Population Hoechst High Intensity Objects (%),[5],8% and 7%
same,Population Membrane Permeable-Phenotype (%),[5],1% and 5%
same,Population Mitochondria Different-Phenotype (%),[5],20% and 24%
same,Population Mitotic Cells (%),[5],53% and 62%
same,Population Normal (%),[5],91% and 92%
same,Population Pyknosed Nuclei (%),[5],25% and 32%
same,Population Tubulin-Different-Phenotype (%),[5],66% and 45%
same,Total Cell Count,[5],136 and 132
same,Population Apoptotic (%),[6],91% and 85%
same,Population Fragmented Nuclei (%),[6],39% and 58%
same,Population Healthy Nuclei (%),[6],39% and 30%
same,Population Hoechst High Intensity Objects (%),[6],14% and 6%
same,Population Membrane Permeable-Phenotype (%),[6],15% and 20%
same,Population Mitochondria Different-Phenotype (%),[6],42% and 20%
same,Population Mitotic Cells (%),[6],8% and 14%
same,Population Normal (%),[6],85% and 93%
same,Population Pyknosed Nuclei (%),[6],21% and 11%
same,Population Tubulin-Different-Phenotype (%),[6],77% and 64%
same,Total Cell Count,[6],134 and 192
